# Experimental data as given in PMC8790780 (Chemistry (Weinheim an der Bergstrasse, Germany), 2021).
# Tests used:
# Hsp90β = Hsp90β (Homo sapiens, UniProt P08238); assay: Fluorescence polarization; format: binding; conditions: for Selectivity: Hsp90β versus Hsp90α, from FP IC50 values; for binding affinity for Hsp90β (in words): FP assay, SAR discussion
# NCI-H1299 cells = assay: Cell viability assay; format: cell-based; conditions: Homo sapiens, NCI-H1299, 72 h, read-out: NCI—H1299 [IC50 in μM]
# Hsp90α = Hsp90α (Homo sapiens, UniProt P07900); assay: Fluorescence polarization; format: binding; conditions: for binding affinity for Hsp90α (in words): FP assay, SAR discussion
# HT29 cells = assay: Cell viability assay; format: cell-based; conditions: Homo sapiens, HT-29, 72 h, read-out: HT29 [IC50 in μM]
# [1] = tested on: Hsp90 client proteins in HT-29 cell line; assay: Western blot analysis of client proteins in HT-29 cell lysates; format: cell-based, human; conditions: HT-29, 24 h, 5-50 μM
# Procedure, shortened: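 HT29 cells grown in RPMI with 10% FBS and 1% Pen-Strep. At ~70% confluence they were treated for 24 h with test compound (5, 10, 20, 30, 40, 50 μM) or GDA 500 nM. Cells were lysed in RIPA with protease/phosphatase inhibitors and spun 12,000g for 25 min at 4°C. BCA-normalized protein was run on 10% SDS-PAGE, transferred to PVDF, and detected with specific antibodies, HRP secondary and chemiluminescence.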
# Sequence of Hsp90β (P08238 whole entry): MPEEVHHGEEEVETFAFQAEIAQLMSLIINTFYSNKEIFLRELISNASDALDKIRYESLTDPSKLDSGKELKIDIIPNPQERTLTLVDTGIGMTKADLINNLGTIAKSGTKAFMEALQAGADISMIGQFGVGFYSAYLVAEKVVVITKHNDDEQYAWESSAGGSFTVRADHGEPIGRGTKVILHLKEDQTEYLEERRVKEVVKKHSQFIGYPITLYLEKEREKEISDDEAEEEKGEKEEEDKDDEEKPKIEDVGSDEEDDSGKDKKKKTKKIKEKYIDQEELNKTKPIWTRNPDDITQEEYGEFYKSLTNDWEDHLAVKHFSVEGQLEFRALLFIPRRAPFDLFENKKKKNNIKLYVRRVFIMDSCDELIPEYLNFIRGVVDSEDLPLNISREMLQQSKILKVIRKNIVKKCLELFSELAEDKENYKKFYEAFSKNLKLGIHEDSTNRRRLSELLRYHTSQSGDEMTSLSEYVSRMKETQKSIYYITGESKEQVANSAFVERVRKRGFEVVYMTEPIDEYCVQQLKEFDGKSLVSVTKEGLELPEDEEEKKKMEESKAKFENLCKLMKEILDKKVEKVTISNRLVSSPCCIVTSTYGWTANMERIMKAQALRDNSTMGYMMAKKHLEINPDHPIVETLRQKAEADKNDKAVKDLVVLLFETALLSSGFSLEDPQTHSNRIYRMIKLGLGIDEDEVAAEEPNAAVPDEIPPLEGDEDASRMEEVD
SMILES,IC50 (Hsp90β) [µM],Selectivity (Hsp90β),IC50 (Hsp90α) [µM],IC50 (HT29 cells) [µM],binding affinity for Hsp90β (in words) (Hsp90β),binding affinity for Hsp90α (in words) (Hsp90α),selectivity for Hsp90β versus Hsp90α (Hsp90β),IC50 (NCI-H1299 cells) [µM],Erk5 total level [1],Her-2 total level [1],Hsp70 level [1],survivin protein expression level (Hsp90α-dependent client) [1],Akt protein level (Hsp90β-dependent client) ([1]; dose dependent),CDK4 protein level (Hsp90β-dependent client) ([1]; dose dependent)
"CC(C)c1cc(C(=O)N2Cc3ccccc3C2)c(O)c2c1C(=O)C(F)C2 (stereo not shown) [Compound 42, 2-fluoro-4-hydroxy-5-(isoindoline-2-carbonyl)-7-isopropyl-2,3-di-hydro-1H-inden-1-one]",0.34 ± 0.01,7.1,2.42 ± 0.07,58.3 ± 1.51,–,–,–,20.6 ± 0.28,–,–,–,–,–,–
"CC(C)c1cc(C(=O)N2Cc3ccccc3C2)c(O)c2c1CCC2 [Compound 31, (4-hydroxy-7-isopropyl-2,3-dihydro-1H-inden-5-yl)(isoindolin-2-yl)methanone]",5.23 ± 0.13,> 19.1,> 100,59.33 ± 0.18,poor binding affinity,–,–,58.1 ± 0.34,–,–,–,–,–,–
"CC(C)c1cc(C(=O)N2Cc3ccccc3C2)c(O)c2c1C(=NO)CC2 [Compound 51, (4-hydroxy-1-(hydroxyimino)-7-isopropyl-2,3-dihydro-1H-inden-5-yl)(isoindolin-2-yl)methanone]",> 100,–,> 100,51.2 ± 2.23,–,–,–,33.7 ± 1.78,–,–,–,–,–,–
"CC(C)c1cc(C(=O)N2Cc3ccccc3C2)c(O)c2[nH]nnc12 [Compound 20, (7-Hydroxy-4-isopropyl-1H-benzo[d][1,2,3]triazol-6-yl)(isoindolin-2-yl)methanone]",> 100,–,> 100,> 100,–,–,–,75 ± 21.4,–,–,–,–,–,–
"CC(C)c1cc(C(=O)N2Cc3ccccc3C2)c(O)c2ccoc12 [Compound 5, (4-Hydroxy-7-isopropylbenzofuran-5-yl)(isoindolin-2-yl) methanone]",0.27 ± 0.09,> 370,> 100,18.8 ± 2.6,–,no measurable affinity,~ 370 fold,17.5 ± 0.42,decreased at higher concentrations,decreased at higher concentrations,appear to be induced,remained unaffected until higher concentrations,induced the degradation,induced the degradation
"CC(C)c1cc(C(=O)N2Cc3ccccc3C2)c(O)c2cc[nH]c12 [Compound 18, (4-hydroxy-7-isopropyl-1H-indol-5-yl)(isoindolin-2-yl)methanone]",> 100,–,> 100,62 ± 1.42,–,–,–,> 100,–,–,–,–,–,–
"CC(C)c1cc(C(=O)N2Cc3ccccc3C2)c(O)c2c1C(=O)C=C2 [Compound 50, 4-hydroxy-5-(isoindoline-2-carbonyl)-7-isopropyl-1H-inden-1-one]",6.75 ± 0.01,–,43.1 ± 11.5,2.33 ± 0.48,–,–,–,1.53 ± 0.16,–,–,–,–,–,–
"CC(C)c1cc(C(=O)N2Cc3ccccc3C2)c(O)c2cn[nH]c12 [Compound 19, (4-Hydroxy-7-isopropyl-1H-indazol-5-yl)(isoindolin-2-yl) methanone]",> 100,–,> 100,> 100,–,–,–,> 100,–,–,–,–,–,–
"CON=C1CCc2c(O)c(C(=O)N3Cc4ccccc4C3)cc(C(C)C)c21 [Compound 52, (4-hydroxy-7-isopropyl-1-(methoxyimino)-2,3-dihydro-1H-inden-5-yl)(isoindolin-2-yl)methanone]",> 100,–,> 100,51.2 ± 2.23,–,–,–,86 ± 7.7,–,–,–,–,–,–
"CC(C)c1cc(C(=O)N2Cc3ccccc3C2)c(O)c2nc[nH]c12 [Compound 21, (4-Hydroxy-7-isopropyl-1H-benzo[d]imidazol-5-yl)(isoindolin-2-yl) methanone]",0.45 ± 0.15,4.9,2.22 ± 0.19,93.7 ± 2.67,–,–,–,60 ± 10.5,–,–,–,–,–,–
"CC(C)c1cc(C(=O)N2Cc3ccccc3C2)c(O)c2c1C(=O)C(C(F)(F)F)C2 (stereo not shown) [Compound 44, 4-Hydroxy-5-(isoindoline-2-carbonyl)-7-isopropyl-2-(trifluoromethyl)-2,3-dihydro-1H-inden-1-one]",19.6 ± 2.2,>5,> 100,75.29 ± 0.66,–,–,–,57.8 ± 8.01,–,–,–,–,–,–
"C=C1Cc2c(O)c(C(=O)N3Cc4ccccc4C3)cc(C(C)C)c2C1=O [Compound 46, 4-hydroxy-5-(isoindoline-2-carbonyl)-7-isopropyl-2-methylene-2,3-dihydro-1H-inden-1-one]",> 100,–,> 100,66.5 ± 1.35,did not display good affinity,did not display good affinity,–,68.2 ± 1.2,–,–,–,–,–,–
"CC(C)c1cc(C(=O)N2Cc3ccccc3C2)c(O)c2c1C(=O)C(F)(F)C2 [Compound 43, 2,2-difluoro-4-hydroxy-5-(isoindoline-2-carbonyl)-7-isopropyl-2,3-dihydro-1H-inden-1-one]",18.2 ± 1.3,>5,> 100,> 100,poor affinity,–,–,> 100,–,–,–,–,–,–
"CC(C)c1cc(C(=O)N2Cc3ccccc3C2)c(O)c2c1CCC2=O [Compound 29a, 7-hydroxy-6-(isoindoline-2-carbonyl)-4-isopropyl-2,3-dihydro-1H-inden-1-one]",> 100,–,> 100,63.5 ± 1.69,did not exhibit affinity,did not exhibit affinity,–,67.6 ± 4.13,–,–,–,–,–,–
"CC(C)c1cc(C(=O)N2Cc3ccccc3C2)c(O)c2c1C(=C(F)F)CC2 [Compound 45, (1-(difluoromethylene)-4-hydroxy-7-isopropyl-2,3-dihydro-1H-inden-5-yl)(isoindolin-2-yl)methanone]",> 100,–,> 100,–,did not display good affinity,did not display good affinity,–,–,–,–,–,–,–,–
"CC(C)c1cc(C(=O)N2Cc3ccccc3C2)c(O)c2c1C(=O)C(C)(C)C2 [Compound 41, 4-hydroxy-5-(isoindoline-2-carbonyl)-7-isopropyl-2,2-dimethyl-2,3-dihydro-1H-inden-1-one]",> 100,–,> 100,54.3 ± 1.32,not tolerated,–,–,51.31 ± 0.15,–,–,–,–,–,–
"CC1Cc2c(O)c(C(=O)N3Cc4ccccc4C3)cc(C(C)C)c2C1=O (stereo not shown) [Compound 40, 4-Hydroxy-5-(isoindoline-2-carbonyl)-7-isopropyl-2-methyl-2,3-di-hydro-1H-inden-1-one]",8.83 ± 1.48,>11,> 100,60.2 ± 0.63,–,–,–,59 ± 1.78,–,–,–,–,–,–

# Now from value to compound, other results behind:
IC50 (Hsp90β) [µM],Selectivity (Hsp90β),IC50 (Hsp90α) [µM],IC50 (HT29 cells) [µM],binding affinity for Hsp90β (in words) (Hsp90β),binding affinity for Hsp90α (in words) (Hsp90α),selectivity for Hsp90β versus Hsp90α (Hsp90β),SMILES,IC50 (NCI-H1299 cells) [µM],Erk5 total level [1],Her-2 total level [1],Hsp70 level [1],survivin protein expression level (Hsp90α-dependent client) [1],Akt protein level (Hsp90β-dependent client) ([1]; dose dependent),CDK4 protein level (Hsp90β-dependent client) ([1]; dose dependent)
8.29 ± 0.17,>12,> 100,51.8 ± 2.18,–,–,–,"CC(C)c1cc(C(=O)N2Cc3ccccc3C2)c(O)c2c1CC=C2 [Compound 32a, (4-Hydroxy-7-isopropyl-1H-inden-5-yl)(isoindolin-2-yl)methanone]",46.1 ± 1.11,–,–,–,–,–,–
0.15 ± 0.04,–,0.79 ± 0.14,21.7 ± 2.6,strong affinity,strong affinity,–,"CC(C)c1cc(C(=O)N2Cc3ccccc3C2)c(O)c2c1C(=O)CC2 [Compound 29b, 4-Hydroxy-5-(isoindoline-2-carbonyl)-7-isopropyl-2,3-dihydro-1H-inden-1-one]",10 ± 3.28,–,–,–,–,–,–
> 100,–,> 100,51.2 ± 2.23,–,–,–,"CC(C)c1cc(C(=O)N2Cc3ccccc3C2)c(O)c2c1CCCC2=O [Compound 59a, 8-hydroxy-7-(isoindoline-2-carbonyl)-5-isopropyl-3,4-dihydronaphthalen-1(2H)-one]",83.3 ± 1.31,–,–,–,–,–,–
1.86 ± 0.11,> 53,> 100,47.4 ± 2.94,–,–,–,"CC(C)c1cc(C(=O)N2Cc3ccccc3C2)c(O)c2c1C=CC2 [Compound 32b, (7-hydroxy-4-isopropyl-1H-inden-6-yl)(isoindolin-2-yl)methanone]",41.4 ± 1.2,–,–,–,–,–,–
> 100,–,> 100,–,–,–,–,"CC(C)c1cc(C(=O)N2Cc3ccccc3C2)c(O)c2c1C(=O)CCC2 [Compound 59b, 5-hydroxy-6-(isoindoline-2-carbonyl)-8-isopropyl-3,4-dihydronaphthalen-1(2H)-one]",–,–,–,–,–,–,–
